Test results reported in the array DNA melting data of Ke et al. (doi:10.1101/2024.01.08.574731).

Experiments:
[1] = melting temperature; fluorescence melt of hairpins on a sequencing array, two-state fit, raised by 9.35 °C to match UV melts; settings: sodium 0.088 M
How it was run: (§1)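 With Cy3 and quencher oligos annealed, library hairpins on a sequenced MiSeq flow cell were imaged for Cy3 fluorescence in 50 mM Na-HEPES pH 8.0, 25 mM NaCl, in 2.5 °C steps up to 60 °C. Melting temperature and folding enthalpy were derived from bootstrapped two-state fits of signals normalised to pre-quench Cy3 and to control constructs. Four replicates were combined by inverse variance, with fitted temperatures raised by 9.35 °C to match UV melts.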

[2] = folding enthalpy; higher = less favourable; fluorescence melt of hairpins on a sequencing array, two-state fit; settings: sodium 0.088 M
How it was run: as §1

## GGTGCCGAAAGGCGAACC ((((((....)))..)))
[1]
  Tm: 46.9 °C
[2]
  folding enthalpy: -15 kcal/mol

## GACTGGAAACAGTC (((((....)))))
[1]
  Tm: 51.7 °C
[2]
  folding enthalpy: -35.1 kcal/mol

## GGAAGGGGAAACTCTTCC (((((.(....).)))))
[1]
  Tm: 46.3 °C
[2]
  folding enthalpy: -39.7 kcal/mol

## GTACGAGGAAACTCGTAC (((((((....)))))))
[1]
  Tm: 61.9 °C
[2]
  folding enthalpy: -36.4 kcal/mol

## GCCCGCGAAAGCGATGGC ((((((....)))..)))
[1]
  Tm: 62 °C
[2]
  folding enthalpy: -19.8 kcal/mol

## GGAAACGGAAACGTTTCC (((((((....)))))))
[1]
  Tm: 64.8 °C
[2]
  folding enthalpy: -45.5 kcal/mol

## GTATGGCGAAAGCCTTAC (((.(((....))).)))
[1]
  Tm: 48.2 °C
[2]
  folding enthalpy: -22.8 kcal/mol

## GGAGGTCGAAAGACATCC (((.(((....))).)))
[1]
  Tm: 57.5 °C
[2]
  folding enthalpy: -38.7 kcal/mol

## GACGACGAAAGTCTGTC ((((((....))).)))
[1]
  Tm: 51.4 °C
[2]
  folding enthalpy: -24.4 kcal/mol

## GAAGCAGGAAACTGCTCC (.(((((....))))).)
[1]
  Tm: 41.3 °C
[2]
  folding enthalpy: -12.6 kcal/mol

## GATCAGAACACTGATC ((((((....))))))
[1]
  Tm: 48.5 °C
[2]
  folding enthalpy: -32.1 kcal/mol

## GCTTACACGAAAGTGAGC (((..(((....))))))
[1]
  Tm: 38.8 °C
[2]
  folding enthalpy: -16.9 kcal/mol

## GGATACGAAAGTACCTCC ((((((....)))..)))
[1]
  Tm: 40.1 °C
[2]
  folding enthalpy: -20 kcal/mol

## GTCTCGCGAAAGCGCGAC (((.(((....))).)))
[1]
  Tm: 53 °C
[2]
  folding enthalpy: -27.7 kcal/mol

## GATCAAACCTTTGATC ((((((....))))))
[1]
  Tm: 46 °C
[2]
  folding enthalpy: -30.1 kcal/mol

## GTGGACGAAAGTCACAC ((((((....))).)))
[1]
  Tm: 50 °C
[2]
  folding enthalpy: -20.9 kcal/mol

## GCCTACGAAAGTAAAGGC ((((((....)))..)))
[1]
  Tm: 50.2 °C
[2]
  folding enthalpy: -41.2 kcal/mol

## GGTTTCACGAAAGTGACC (((..(((....))))))
[1]
  Tm: 29.2 °C
[2]
  folding enthalpy: -12.3 kcal/mol

## GGACGCCGAAAGGCATCC (((.(((....))).)))
[1]
  Tm: 52.6 °C
[2]
  folding enthalpy: -22.6 kcal/mol

## GGCACCTCGAAAGAGGCC (((..(((....))))))
[1]
  Tm: 38.2 °C
[2]
  folding enthalpy: -12.2 kcal/mol

## GGAGATGGAAACATTTCC (((.(((....))).)))
[1]
  Tm: 39.2 °C
[2]
  folding enthalpy: -32.9 kcal/mol

## GATGCCGCGAAAGCGATC (((..(((....))))))
[1]
  Tm: 28 °C
[2]
  folding enthalpy: -7.36 kcal/mol

## GGCTGTCGAAAGACGCC (((.(((....))))))
[1]
  Tm: 61.1 °C
[2]
  folding enthalpy: -31.2 kcal/mol

## GGGATCGAAAGATGTCCC ((((((....)))..)))
[1]
  Tm: 35.9 °C
[2]
  folding enthalpy: -17.3 kcal/mol

## GTCATGCGAAAGCAAGAC (((.(((....))).)))
[1]
  Tm: 52.4 °C
[2]
  folding enthalpy: -29.6 kcal/mol

## GTGATCGAAAGATCAC ((((((....))))))
[1]
  Tm: 67.4 °C
[2]
  folding enthalpy: -37.1 kcal/mol

## GCGAAGCCTCGC ((((....))))
[1]
  Tm: 50.6 °C
[2]
  folding enthalpy: -8.82 kcal/mol

## GATCACGAAAGTGCAATC ((((((....)))..)))
[1]
  Tm: 28.1 °C
[2]
  folding enthalpy: -10 kcal/mol

## GGCGGCGAAAGCCGAGCC ((((((....)))..)))
[1]
  Tm: 58 °C
[2]
  folding enthalpy: -12.3 kcal/mol

## GGGGGGGGAAACTCCCCC (((((.(....).)))))
[1]
  Tm: 64.3 °C
[2]
  folding enthalpy: -20.3 kcal/mol

## GATCGCTCGAGCGATC ((((((....))))))
[1]
  Tm: 67.6 °C
[2]
  folding enthalpy: -42.1 kcal/mol

## GTCTCCGAAAGGACGGAC ((((((....)))..)))
[1]
  Tm: 35.7 °C
[2]
  folding enthalpy: -15.7 kcal/mol

## GGAAACGAAAGTTCGTCC ((((((....)))..)))
[1]
  Tm: 24.8 °C
[2]
  folding enthalpy: -13 kcal/mol

## GCGGTACGCCGC ((((....))))
[1]
  Tm: 67 °C
[2]
  folding enthalpy: -13.5 kcal/mol

## GCACTGGGAAACTAGTGC (((((.(....).)))))
[1]
  Tm: 53.2 °C
[2]
  folding enthalpy: -38.9 kcal/mol

## GGCTATGGAAACGTAGTC (.(((.(....).))).)
[1]
  Tm: 32.3 °C
[2]
  folding enthalpy: -18.6 kcal/mol

## GACTGGCGAAAGCCTGTC (((.(((....))).)))
[1]
  Tm: 68.9 °C
[2]
  folding enthalpy: -21.6 kcal/mol

## GAGACCCGAAAGGGACTC (((.(((....))).)))
[1]
  Tm: 57.6 °C
[2]
  folding enthalpy: -32.4 kcal/mol

## GCCGGAACGAAAGTTGGC (((..(((....))))))
[1]
  Tm: 47.4 °C
[2]
  folding enthalpy: -24.3 kcal/mol

## GTCCTGCGAAAGCATGAC (((.(((....))).)))
[1]
  Tm: 49.9 °C
[2]
  folding enthalpy: -26 kcal/mol

## GGGGAACCGAAAGGTCCC (((..(((....))))))
[1]
  Tm: 55.6 °C
[2]
  folding enthalpy: -17.3 kcal/mol

## GTGGGTGGAAACACCTGC (..((((....))))..)
[1]
  Tm: 43 °C
[2]
  folding enthalpy: -14.7 kcal/mol

## GCGAAGCGAAAGCTACGC (((.(((....))).)))
[1]
  Tm: 55 °C
[2]
  folding enthalpy: -40.4 kcal/mol

## TACCGGAAACGGTA (((((....)))))
[1]
  Tm: 50.2 °C
[2]
  folding enthalpy: -16 kcal/mol

## GGAGAGTCGAAAGACTCC (((..(((....))))))
[1]
  Tm: 46.6 °C
[2]
  folding enthalpy: -10.9 kcal/mol

## GATCTCGAGTGAGATC ((((((....))))))
[1]
  Tm: 51.8 °C
[2]
  folding enthalpy: -35.7 kcal/mol

## GTCGCTGGAAACAACGAC ((((.((....)).))))
[1]
  Tm: 47.1 °C
[2]
  folding enthalpy: -38.5 kcal/mol

## GGCTCAGGAAACTAAGCC ((((.((....)).))))
[1]
  Tm: 39 °C
[2]
  folding enthalpy: -29.1 kcal/mol

## GCGCAATCGAAAGATCGC (((..(((....))))))
[1]
  Tm: 45.5 °C
[2]
  folding enthalpy: -24.1 kcal/mol

## GCAGAGCGAAAGCTGGGC ((..(((....)))..))
[1]
  Tm: 50.7 °C
[2]
  folding enthalpy: -19.6 kcal/mol

## GATCAATCGTTTGATC ((((((....))))))
[1]
  Tm: 45.7 °C
[2]
  folding enthalpy: -33.8 kcal/mol

## GACCTTGGAAACAAGACC (..((((....))))..)
[1]
  Tm: 20 °C
[2]
  folding enthalpy: -10.9 kcal/mol

## GGAAGAGGAAACCCTTCC (((((.(....).)))))
[1]
  Tm: 37.8 °C
[2]
  folding enthalpy: -30.7 kcal/mol

## GATATTGGAAACAATGTC ((.((((....)))).))
[1]
  Tm: 36.3 °C
[2]
  folding enthalpy: -30.9 kcal/mol

## CGCCTTCGGAAACGAGCG (((..(((....))))))
[1]
  Tm: 36.3 °C
[2]
  folding enthalpy: -13.6 kcal/mol

## ATACTGAAAAGTAT (((((....)))))
[1]
  Tm: 30.6 °C
[2]
  folding enthalpy: -12.3 kcal/mol

## GGCGCCGAAAGGCGAGCC ((((((....)))..)))
[1]
  Tm: 57.6 °C
[2]
  folding enthalpy: -11.4 kcal/mol

## GAAAACGAAAGTTTTTC ((((((....))).)))
[1]
  Tm: 42.1 °C
[2]
  folding enthalpy: -17.8 kcal/mol

## GTACTCCGAAAGGAATAC (((.(((....))).)))
[1]
  Tm: 37.7 °C
[2]
  folding enthalpy: -26 kcal/mol

## CGCCGCCGGAAACGGGCG (((..(((....))))))
[1]
  Tm: 51.9 °C
[2]
  folding enthalpy: -16.5 kcal/mol

## GATCACATATGTGATC ((((((....))))))
[1]
  Tm: 58.9 °C
[2]
  folding enthalpy: -41.9 kcal/mol

## GCGAAAACGAAAGTTCGC (((..(((....))))))
[1]
  Tm: 51.6 °C
[2]
  folding enthalpy: -30.4 kcal/mol

## GTCGACGAAAGTCAGAC ((((((....))).)))
[1]
  Tm: 52.3 °C
[2]
  folding enthalpy: -35.2 kcal/mol

## GGTGCCGGAAACAGCACC (((((.(....).)))))
[1]
  Tm: 53.5 °C
[2]
  folding enthalpy: -46.2 kcal/mol

## GTGGTGGGAAACCACTGC (..((((....))))..)
[1]
  Tm: 55.1 °C
[2]
  folding enthalpy: -24.2 kcal/mol

## GTGGACGAAAGTCGTCAC ((((((....)))..)))
[1]
  Tm: 40.1 °C
[2]
  folding enthalpy: -16.3 kcal/mol

## GTGGTCGGAAACGATCGC (.(.(((....))).).)
[1]
  Tm: 46.1 °C
[2]
  folding enthalpy: -22.4 kcal/mol

## GTTTATCGAAAGATAAC (((.(((....))))))
[1]
  Tm: 35.5 °C
[2]
  folding enthalpy: -18.6 kcal/mol

## GGCTTCGAAAGAATGCC ((((((....))).)))
[1]
  Tm: 50.7 °C
[2]
  folding enthalpy: -27.9 kcal/mol
